According to ChEMBL document CHEMBL2311478, “Macrolactonolides: a novel class of anti-inflammatory compounds” (Bioorg Med Chem, 2013):
Active and inactive are the calls of the source. No cut-off for these calls is given here.

How the values were obtained:
[1] = target: T1, Glucocorticoid receptor (Homo sapiens, UniProt P04150); test: Displacement of [3H]-dexamethasone human glucocorticoid receptor alpha expressed in 293 MSR cells after 60 mins by scintillation counting; format: cell-based
T1 sequence (P04150 whole entry): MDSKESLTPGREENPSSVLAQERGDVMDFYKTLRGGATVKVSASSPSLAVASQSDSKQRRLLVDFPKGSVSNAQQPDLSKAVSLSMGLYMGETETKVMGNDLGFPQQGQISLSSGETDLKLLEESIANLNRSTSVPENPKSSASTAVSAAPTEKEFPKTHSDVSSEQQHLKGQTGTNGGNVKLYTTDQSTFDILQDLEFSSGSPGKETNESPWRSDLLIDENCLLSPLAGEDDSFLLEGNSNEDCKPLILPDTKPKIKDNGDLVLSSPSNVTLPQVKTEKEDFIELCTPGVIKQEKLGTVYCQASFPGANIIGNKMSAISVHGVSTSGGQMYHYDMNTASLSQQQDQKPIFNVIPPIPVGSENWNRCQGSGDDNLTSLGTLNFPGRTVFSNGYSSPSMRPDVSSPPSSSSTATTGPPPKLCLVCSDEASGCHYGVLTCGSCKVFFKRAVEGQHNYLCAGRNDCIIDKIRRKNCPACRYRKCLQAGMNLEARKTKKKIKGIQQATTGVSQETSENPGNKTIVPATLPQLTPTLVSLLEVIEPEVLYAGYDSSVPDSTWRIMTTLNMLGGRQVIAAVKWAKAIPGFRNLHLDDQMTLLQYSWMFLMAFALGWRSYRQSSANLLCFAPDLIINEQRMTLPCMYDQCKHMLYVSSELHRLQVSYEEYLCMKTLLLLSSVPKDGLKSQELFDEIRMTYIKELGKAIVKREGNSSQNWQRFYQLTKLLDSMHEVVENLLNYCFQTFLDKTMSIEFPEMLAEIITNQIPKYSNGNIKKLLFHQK

[2] = target: T1, Glucocorticoid receptor; test: Binding affinity to glucocorticoid receptor (unknown origin) by fluorescence polarization competitive binding assay
[3] = system: Rattus norvegicus; test: Antiinflammatory activity against ovalbumin-induced airway allergic Brown-Norway rat model assessed as decrease of eosinophils in bronchoalveolar lavage fluid at 11 mg/kg administered intranasally as dry powder measured on day 29 after ovalbumin challenge (reference value: 53.1%); format: functional, Lung; parameters: scale not given: the % may be the effect or the level left
[4] = system: Rattus norvegicus; test: Antiinflammatory activity against ovalbumin-induced airway allergic Brown-Norway rat model assessed as decrease of macrophages in bronchoalveolar lavage fluid at 11 mg/kg administered intranasally as dry powder measured on day 29 after ovalbumin challenge; format: functional, organism-based; parameters: dose 11 mg/kg; details: Lung
[5] = system: Rattus norvegicus; test: Antiinflammatory activity against ovalbumin-induced airway allergic Brown-Norway rat model assessed as decrease of neutrophils in bronchoalveolar lavage fluid at 11 mg/kg administered intranasally as dry powder measured on day 29 after ovalbumin challenge; format: functional, organism-based; parameters: dose 11 mg/kg
[6] = Drug uptake in mouse J774A1 cells at 10 uM after 3 hrs by LC-MS/MS method; format: ADME, cell-based; details: j774.a1, 3 h
Procedure, shortened: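 Uptake in J774A.1 macrophages seeded two days before at 2 × 10^5 cells/well. Cells were exposed to 10 µM compound for 3 h in DMEM/25 mM Hepes without supplements, washed with ice-cold PBS and lysed in 0.5% Triton X-100. Lysate was measured by LC–MS/MS, using a cell volume of 1.68 µL per 10^6 cells. Result is the I/E ratio, with E taken as 10 µM.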

[7] = Drug uptake in mouse J774A1 cells assessed as compound retention at 10 uM after 3 hrs by LC-MS/MS method; format: ADME, cell-based; details: j774.a1, 3 h
Procedure, shortened: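 J774A.1 cells were loaded with 10 µM compound for 3 h in DMEM/25 mM Hepes, then incubated 3 h in fresh medium. Cells were washed, lysed in 0.5% Triton X-100 and analysed by LC–MS/MS. Retention is the percentage of the initially accumulated amount remaining. Triplicates, mean ± SD from one representative experiment.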

| Compound | EC50 [1] [µM] | EC50 [2] [µM] | further results |
| --- | --- | --- | --- |
| CC[C@H]1OC(=O)[C@H](C)[C@@H](O)[C@H](C)[C@@H](O[C@@H]2O[C@H](C)C[C@H](N(C)C)[C@H]2O)[C@](C)(O)C[C@@H](C)CN(CCCNC(=O)[C@@]2(O)[C@H](C)C[C@H]3[C@@H]4CCC5=CC(=O)CC[C@]5(C)[C@H]4[C@@H](O)C[C@@]32C)[C@H](C)[C@@H](O)[C@]1(C)O | > 25 | 6.2 | – |
| CCC(=O)OCC(=O)[C@@]1(OC(=O)CC)[C@@H](C)C[C@H]2[C@@H]3CCC4=CC(=O)C=C[C@]4(C)[C@@]3(Cl)[C@@H](O)C[C@@]21C [BECLOMETHASONE DIPROPIONATE] | – | – | Activity [3]: 43%; Activity [4]: inactive; Activity [5]: inactive |
| CC[C@H]1OC(=O)[C@H](C)[C@@H](O)[C@H](C)[C@@H](O[C@@H]2O[C@H](C)C[C@H](N(C)C)[C@H]2O)[C@](C)(O)C[C@@H](C)CN(CCCNC(=O)[C@@]2(O)[C@H](C)C[C@H]3[C@@H]4C[C@H](F)C5=CC(=O)C=C[C@]5(C)[C@@]4(Cl)[C@@H](O)C[C@@]32C)[C@H](C)[C@@H](O)[C@]1(C)O | 1.68 | 0.35 | – |
| CC[C@H]1OC(=O)[C@H](C)[C@@H](O[C@H]2C[C@@](C)(OC)[C@@H](O)[C@H](C)O2)[C@H](C)[C@@H](O[C@@H]2O[C@H](C)C[C@H](N(C)C)[C@H]2O)[C@](C)(O)C[C@@H](C)CN(CCCNC(=O)[C@@]2(O)[C@H](C)C[C@H]3[C@@H]4C[C@H](F)C5=CC(=O)C=C[C@]5(C)[C@H]4[C@@H](O)C[C@@]32C)[C@H](C)[C@@H](O)[C@]1(C)O | > 25 | 1.44 | – |
| CC[C@H]1OC(=O)[C@H](C)[C@@H](O[C@H]2C[C@@](C)(OC)[C@@H](O)[C@H](C)O2)[C@H](C)[C@@H](O[C@@H]2O[C@H](C)C[C@H](N(C)C)[C@H]2O)[C@](C)(O)C[C@@H](C)CN(CCCNC(=O)[C@@]2(O)CC[C@H]3[C@@H]4CCC5=CC(=O)C=C[C@]5(C)[C@H]4[C@@H](O)C[C@@]32C)[C@H](C)[C@@H](O)[C@]1(C)O | > 25 | > 10 | – |
| CC[C@H]1OC(=O)[C@H](C)[C@@H](O[C@H]2C[C@@](C)(OC)[C@@H](O)[C@H](C)O2)[C@H](C)[C@@H](O[C@@H]2O[C@H](C)C[C@H](N(C)C)[C@H]2O)[C@](C)(O)C[C@@H](C)CN(CCCNC(=O)[C@@]2(O)C(C)C[C@H]3[C@@H]4CCC5=CC(=O)C=C[C@]5(C)[C@@]4(Cl)[C@@H](O)C[C@@]32C)[C@H](C)[C@@H](O)[C@]1(C)O (single isomer, unassigned) | > 25 | > 10 | – |
| CC[C@H]1OC(=O)[C@H](C)[C@@H](O)[C@H](C)[C@@H](O[C@@H]2O[C@H](C)C[C@H](N(C)C)[C@H]2O)[C@](C)(O)C[C@@H](C)CN(CCCNC(=O)[C@@]2(O)[C@H](C)C[C@H]3[C@@H]4C[C@H](F)C5=CC(=O)C=C[C@]5(C)[C@H]4[C@@H](O)C[C@@]32C)[C@H](C)[C@@H](O)[C@]1(C)O | 5.91 | 0.55 | – |
| CC[C@H]1OC(=O)[C@H](C)[C@@H](O[C@H]2C[C@@](C)(OC)[C@@H](O)[C@H](C)O2)[C@H](C)[C@@H](O[C@@H]2O[C@H](C)C[C@H](N(C)C)[C@H]2O)[C@](C)(O)C[C@@H](C)CN(CCCNC(=O)[C@H]2[C@H](C)C[C@H]3[C@@H]4C[C@H](F)C5=CC(=O)C=C[C@]5(C)[C@@]4(F)[C@@H](O)C[C@@]32C)[C@H](C)[C@@H](O)[C@]1(C)O | 0.53 | 0.09 | – |
| CC[C@H]1OC(=O)[C@H](C)[C@@H](O[C@H]2C[C@@](C)(OC)[C@@H](O)[C@H](C)O2)[C@H](C)[C@@H](O[C@@H]2O[C@H](C)C[C@H](N(C)C)[C@H]2O)[C@](C)(O)C[C@@H](C)CN(CCCNC(=O)[C@@]2(O)[C@H](C)C[C@H]3[C@@H]4C[C@H](F)C5=CC(=O)C=C[C@]5(C)[C@@]4(Cl)[C@@H](O)C[C@@]32C)[C@H](C)[C@@H](O)[C@]1(C)O | 3.81 | 1.5 | – |
| C[C@@H]1C[C@H]2[C@@H]3CCC4=CC(=O)C=C[C@]4(C)[C@@]3(F)[C@@H](O)C[C@]2(C)[C@@]1(O)C(=O)CO [DEXAMETHASONE] | – | – | Drug uptake [6]: Not Active; Drug uptake [7]: Not Active |
| CC[C@H]1OC(=O)[C@H](C)[C@@H](O)[C@H](C)[C@@H](O[C@@H]2O[C@H](C)C[C@H](N(C)C)[C@H]2O)[C@](C)(O)C[C@@H](C)CN(CCCNC(=O)[C@H]2[C@H](C)C[C@H]3[C@@H]4CCC5=CC(=O)C=C[C@]5(C)[C@@]4(F)[C@@H](O)C[C@@]32C)[C@H](C)[C@@H](O)[C@]1(C)O | > 25 | 2.81 | – |
| CC[C@H]1OC(=O)[C@H](C)[C@@H](O[C@H]2C[C@@](C)(OC)[C@@H](O)[C@H](C)O2)[C@H](C)[C@@H](O[C@@H]2O[C@H](C)C[C@H](N(C)C)[C@H]2O)[C@](C)(O)C[C@@H](C)CN(CCCNC(=O)[C@@]2(O)[C@H](C)C[C@H]3[C@@H]4C[C@H](F)C5=CC(=O)C=C[C@]5(C)[C@@]4(F)[C@@H](O)C[C@@]32C)[C@H](C)[C@@H](O)[C@]1(C)O | > 25 | 0.91 | – |
| CC[C@H]1OC(=O)[C@H](C)[C@@H](O)[C@H](C)[C@@H](O[C@@H]2O[C@H](C)C[C@H](N(C)C)[C@H]2O)[C@](C)(O)C[C@@H](C)CN(CCCNC(=O)[C@@]2(O)[C@H](C)C[C@H]3[C@@H]4C[C@H](F)C5=CC(=O)C=C[C@]5(C)[C@@]4(F)[C@@H](O)C[C@@]32C)[C@H](C)[C@@H](O)[C@]1(C)O | 3.36 | 0.69 | – |
| CC[C@H]1OC(=O)[C@H](C)[C@@H](O[C@H]2C[C@@](C)(OC)[C@@H](O)[C@H](C)O2)[C@H](C)[C@@H](O[C@@H]2O[C@H](C)C[C@H](N(C)C)[C@H]2O)[C@](C)(O)C[C@@H](C)CN(CCCNC(=O)[C@@]2(O)[C@H](C)C[C@H]3[C@@H]4CCC5=CC(=O)C=C[C@]5(C)[C@@]4(F)[C@@H](O)C[C@@]32C)[C@H](C)[C@@H](O)[C@]1(C)O | 23 | 2.09 | – |
| C[C@@H]1C[C@H]2[C@@H]3CCC4=CC(=O)C=C[C@]4(C)[C@@]3(F)[C@@H](O)C[C@]2(C)[C@H]1C(=O)CO [DESOXIMETASONE] | – | – | Drug uptake [6]: Not Active; Drug uptake [7]: Not Active |
| CC[C@H]1OC(=O)[C@H](C)[C@@H](O[C@H]2C[C@@](C)(OC)[C@@H](O)[C@H](C)O2)[C@H](C)[C@@H](O[C@@H]2O[C@H](C)C[C@H](N(C)C)[C@H]2O)[C@](C)(O)C[C@@H](C)CN(CCCNC(=O)[C@@]2(O)CC[C@H]3[C@@H]4CCC5=CC(=O)CC[C@]5(C)[C@H]4[C@@H](O)C[C@@]32C)[C@H](C)[C@@H](O)[C@]1(C)O | > 25 | > 10 | – |
| CC[C@H]1OC(=O)[C@H](C)[C@@H](O[C@H]2C[C@@](C)(OC)[C@@H](O)[C@H](C)O2)[C@H](C)[C@@H](O[C@@H]2O[C@H](C)C[C@H](N(C)C)[C@H]2O)[C@](C)(O)C[C@@H](C)CN(CCCNC(=O)[C@H]2CC[C@H]3[C@@H]4CCC5=CC(=O)CC[C@]5(C)[C@H]4[C@@H](O)C[C@]23C)[C@H](C)[C@@H](O)[C@]1(C)O | > 25 | > 10 | – |
